Experimental data reported in PubChem BioAssay.
Values without a mark were called inactive. Results filed as inconclusive are left out. Activity calls are given as the source filed them.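 Rule for the calls, unless noted: active = inhibition over a set limit, the all-compound mean plus 3 SD, in both replicate runs; inconclusive = over that limit in just one replicate run; inactive = at or under that limit in both runs.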

Assays:
[1] = OD615 S. cerevisiae growth inhibition, permissive medium, pilot counter-assay, permissive growth control for S. cerevisiae lifespan shortening project (AID 705;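 active = growth inhibition above 25% in both replicates, a cutoff set 3 SD above the mean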); details: OD615, 24 h, at 10 µM, active compounds read high
Outline: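 System: engineered DeaD yeast; Medium: permissive raffinose/galactose medium; Compound dosing: 10 µM single dose, 0.25% DMSO; Incubation: 4 h cell pre-growth, 24 h exposure at 30 °C; Technique: OD at 615 nm; Evaluation: growth inhibition from lowered OD615 after 24 h.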

[2] = Restrictive medium S. cerevisiae growth inhibition, OD615, pilot screen of yeast lifespan reduction project, restrictive growth control (AID 706;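 active = growth inhibition above a set limit, 3 SD over mean compound inhibition, in both replicates, cut at about 43% in these data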;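 note: modified DeaD lifespan yeast strain shifted to restrictive glucose medium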); details: OD615, 48 h, at 10 µM, active compounds read high
Outline: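 Material: modified S. cerevisiae; buffer or medium: CSMM-D glucose medium; doses: one concentration, 10 µM final, 0.25% DMSO; incubation: 48 h compound exposure at 30 °C; detection: optical density at 615 nm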

[3] = viability gain of MRP-1-high H69AR cells under doxorubicin, pilot screen, MRP-1 activator project, CellTiter-Glo, duplicate (AID 807;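 active = viability increase at or above a cutoff of the median across tested compounds plus 3 SD, cut at about 8.5% in these data, passing the limit was not always enough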;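 note: compound pretreatment 18-22 h then 72 h combined with doxorubicin; 0% = doxorubicin alone and 100% = vehicle without doxorubicin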); details: H69AR viability with doxorubicin, CellTiter-Glo luminescence; at 10 µM; active compounds read high
[4] = growth suppression of beta-catenin knockout HCT116, pilot screen, human colon tumor cells (AID 823;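 active = cell viability at or below a set limit in both duplicate runs, the limit being the all-compound median minus 4 SD, cut at about 23% in these data, passing the limit was not always enough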;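 note: 0% = wells killed by 20 µM Hyamine and 100% = untreated DMSO cell wells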); details: CellTiter-Glo, 60 h, at 10 µM, active compounds read low
[5] = inhibitors of the yeast RAM network, pilot screen, dse1pr::URA3 reporter, 5-FOA selection (AID 869);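 note: 0% = DMSO wells with no growth and 100% = 10 µM 1-NA-PP1 with full growth; RAM network block rescues cells from 5-FOA so hits raise OD615 growth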; details: S. cerevisiae dse1pr::URA3 5-FOA growth, OD615, 2 d; at 10 µM; active compounds read high; strain carries analog-sensitive mutant Cbk1 kinase
[6] = RAM signaling pathway blockade in yeast – S. cerevisiae, Pdr1DBD-CYC8 efflux-inhibited sensitized strain, primary screen (AID 1298;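 active = RAM network inhibition above 8.4% in each of two replicates, 3 SD over the compound average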;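 note: 0% = DMSO untreated cells without growth and 100% = 10 µM 1-NA-PP1 full growth; higher means more yeast growth rescued from 5-FOA killing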); details: S. cerevisiae cbk1-as DSE1-URA3 strain, 5-FOA growth OD615, 2 d; at 50 µM; active compounds read high

SMILES	growth inhibition [1]	growth inhibition [2]	viability increase [3]	viability [4]	inhibition [5]	RAM network inhibition [6]
CC1CCCN(c2nc3c(c(=O)n(C)c(=O)n3C)n2Cc2ccccc2)C1 (stereo not given)	-0.33%	-3.24%	-2.17%	85.9%	1.67%	1.56%
Cn1c(Cn2c(=O)sc3ccccc32)nnc1SCc1ccc(F)cc1	-7.12%	-5.41%	-4.85%	23.7% (active)	2.8%	16.2% (active)
Clc1cccc(CSc2nnc([C@@H]3CCCN3)o2)c1	-7.24%	-0.015%	-3.16%	98.9%	-0.08%	0.26%
CCSc1nnc(NC(=O)C2CC=CCC2C(=O)O)s1 (stereo not given)	-17.7%	-7.56%	-0.57%	103%	0.665%	4%
O=C(CCCOc1ccccc1)Nc1nnc(C2CCCO2)s1 (stereo not given)	-23.6%	-3.93%	-2.89%	102%	3.7%	8.72%
CCN1CCN(Cc2nc3c(c(=O)n(C)c(=O)n3C)n2CCCc2ccccc2)CC1	-5.05%	-8.71%	-4.04%	91%	0.665%	7.54%
CCOC(=O)c1ccccc1NC(=O)CC1Nc2ccccc2NC1=O (stereo not given)	-2.62%	-8.37%	-8.1%	55.7%	2.19%	6.39%
CCCc1[nH]nc2c1C(C1CC=CCC1)C(C#N)=C(N)O2 (stereo not given)	4.52%	6.39%	-6.94%	11.9% (active)	-0.015%	1.22%
COc1ccc(C2c3c(oc4ccccc4c3=O)C(=O)N2c2ccccn2)cc1OC (stereo not given)	-10.4%	-11.2%	-6.93%	72.7%	2.8%	2.68%
CCCc1nc2n[nH]c(N)c2c2c1CCC2	-24.2%	-12.6%	-5.25%	92%	0.825%	0.57%
COc1ccc(C(=O)Nc2ccccc2-c2nnn(CC(=O)NCc3ccco3)n2)cc1	-1.97%	10%	-2.04%	78%	4.12%	7.41%
CS(=O)(=O)c1nc(-c2cccs2)cc(C(F)(F)F)n1	-22.6%	1.86%	-8.04%	53.4%	2.05%	-0.11%
COc1ccc(NC2=NCC(=O)N2c2ccccc2)c(OC)c1	-19.2%	-5.42%	-0.89%	91.5%	1.15%	5.45%
CCN1CCN(c2nc(SC)nc3sc4c(c23)CC(C)(C)OC4)CC1	-15.9%	-8.5%	-5.96%	66.9%	1.39%	2.09%
COc1ccc(N2CC(O)=C(c3nc(C)cs3)C2=N)cc1	8.87%	5.31%	-4.67%	96.7%	1.6%	3.27%
COc1cc2c(cc1OC)C(C(=O)Nc1cccc(C)n1)C(c1cccnc1)N(C)C2=O (stereo not given)	8.34%	-5.33%	-3.94%	91.7%	0.58%	6.27%
S=c1nc(-c2ccccc2)n(CCCN2CCOCC2)c2c1CCCC2	-2.74%	23.8%	-4.35%	103%	0.18%	3.63%
O=C(CS(=O)(=O)c1c[nH]c2ccccc12)Nc1ccc2c(c1)OCCO2	-12.2%	-1.07%	-3.49%	95.7%	2.55%	1.93%
NC1=C(c2ccc(F)cc2)C(=O)CS1	-17.2%	4.04%	-1.22%	91.1%	1.85%	5.83%
CN(C)/C=C1/Sc2ccccc2C1=O	-13.4%	10%	-3.51%	103%	1.11%	-0.73%

SMILES	growth inhibition [1]	growth inhibition [2]	viability increase [3]	viability [4]	inhibition [5]	RAM network inhibition [6]
CSc1nc2c(c(=O)n1-c1ccccc1)SCC2	-15.9%	-8.25%	-2.76%	98.3%	0.775%	0.21%
O=C(Nc1ccc(Cl)cc1)c1ccncc1	-11.5%	-3.32%	0.18%	106%	1.14%	6.15%
Clc1nc2sccn2c1/C=N/n1cnc2ccccc21	19.9%	33.8%	-6.14%	94.7%	0.675%	2.34%
CC(=O)c1ccc(N2CCN(C(=O)c3ccc(NC(=O)C4CCCO4)cc3)CC2)cc1 (stereo not given)	-23.3%	-4.79%	-3%	91.2%	2.3%	1.4%
CC1CCC(NC(=O)Cn2c(=O)[nH]c3ccsc3c2=O)CC1 (stereo not given)	-13.7%	-3.85%	1.29%	99.5%	2.09%	4.16%
CCOC(=O)N1CCN(C(=O)CCc2nc3sc4c(c3c(=O)[nH]2)CCCC4)CC1	-13.4%	2.66%	-2.68%	104%	2.59%	3.99%
CC(C)c1nc2sc3c(SCC(=O)NCc4ccco4)ncnc3c2c2c1CCC2	-6.53%	-1.46%	-5.63%	91.7%	1.31%	5.66%
O=C(CCn1c(=O)[nH]c2ccsc2c1=O)N1CCc2ccccc2C1	-13.3%	-4.91%	-0.54%	97.7%	2.71%	8.73%
c1nc(NCCN2CCOCC2)c2sc3nc(N4CCOCC4)c4c(c3c2n1)CCC4	-7.6%	6.11%	-6.1%	84.8%	2.26%	8.21%
CC1CCN(CCNC(=O)c2ccc(NC(=O)C3CCCO3)cc2)CC1 (stereo not given)	-16.1%	-2.63%	-1.69%	103%	1.95%	3.74%
COc1ccc(-c2cc3ccccc3n2CC(O)Cn2nc(C)cc2C)cc1 (stereo not given)	-6.15%	12.6%	-4.13%	69.5%	0.2%	7.69%
CC1(C)Cc2c(c(=S)nc(-c3ccccc3)n2CCOCCO)CO1	-16.5%	19.6%	-2.12%	98.2%	0.775%	4.58%
COCCCNC(=O)c1ccc(Cn2c(=O)[nH]c3ccccc3c2=O)cc1	-10.2%	-0.91%	-5.59%	34.9%	1.89%	5.69%
O=C(COCCOCC(=O)N(c1ccccn1)C1CCCCC1)N(c1ccccn1)C1CCCCC1	-12.8%	-7.35%	-2.48%	92.3%	1.31%	8.62%
CC(C)n1c(CNC(=O)c2ccccc2)nc2ccccc21	-18.1%	9.14%	-3.11%	100%	2.63%	1.5%
c1cncc(CNc2c3c(nc4nnnn24)CCCC3)c1	-7.77%	-8.93%	-2.59%	90%	0.45%	-0.36%
Cn1c(/C(C#N)=C2/CCCCCN2)nc2ccccc21	-8.98%	-2.55%	-2.4%	89.6%	0.395%	1.35%
COc1cc(C2C(C(=O)c3ccco3)=C(O)C(=O)N2CCc2ccccc2)ccc1O (stereo not given)	-1.96%	-3.74%	-3.47%	95.8%	0.735%	-0.31%
NC(=O)C1CCN(c2nc(C3CC3)nc3c2nnn3Cc2ccccc2Cl)CC1	-11.9%	-3.43%	-6.11%	84.4%	3.41%	0.99%
COc1ccc(CC(=O)Nc2cc(C)c3c(=O)oc4ccccc4c3n2)cc1	-2.25%	1.88%	-4.14%	75.3%	4.06%	7.11%
